Measured values reported in publication PMC2957851 (ACS Chemical Neuroscience, 2010).
pEC50: −log10 of the molar value. Entries after “also recorded” stand apart in the source; their conditions may differ.

How the values were obtained:
[1] = target: rat mGlu3 (Rattus norvegicus, UniProt P31422); assay: Selectivity fold-shift, GIRK thallium flux in HEK/GIRK cells; format: cell-based; conditions: 30 μM test compound
How it was run: (§1)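 HEK cell lines expressing GIRK plus rat mGlu2, 3, 4, 7 or 8 or human mGlu6 were plated overnight at 37 °C. Cells were loaded with 1 μM Fluozin2-AM for 1 h at room temperature. Vehicle or 30 μM test compound was added, then varying glutamate 2.5 min later in thallium buffer (12 mM thallium sulfate). Glutamate curves were fitted by nonlinear regression. Three experiments were run in duplicate or triplicate, mean ± SEM.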

[2] = target: rat mGlu7 (Rattus norvegicus, UniProt P35400); assay: as above; format: cell-based; conditions: 30 μM test compound
How it was run: as §1

[3] = target: rat mGlu4 (Rattus norvegicus, UniProt P31423); assay: as above; format: cell-based; conditions: 30 μM test compound
How it was run: as §1

[4] = target: rat mGlu2 (Rattus norvegicus, UniProt P31421); assay: as above; format: cell-based; conditions: 30 μM test compound
Chain of rat mGlu2 (P31421 19-872): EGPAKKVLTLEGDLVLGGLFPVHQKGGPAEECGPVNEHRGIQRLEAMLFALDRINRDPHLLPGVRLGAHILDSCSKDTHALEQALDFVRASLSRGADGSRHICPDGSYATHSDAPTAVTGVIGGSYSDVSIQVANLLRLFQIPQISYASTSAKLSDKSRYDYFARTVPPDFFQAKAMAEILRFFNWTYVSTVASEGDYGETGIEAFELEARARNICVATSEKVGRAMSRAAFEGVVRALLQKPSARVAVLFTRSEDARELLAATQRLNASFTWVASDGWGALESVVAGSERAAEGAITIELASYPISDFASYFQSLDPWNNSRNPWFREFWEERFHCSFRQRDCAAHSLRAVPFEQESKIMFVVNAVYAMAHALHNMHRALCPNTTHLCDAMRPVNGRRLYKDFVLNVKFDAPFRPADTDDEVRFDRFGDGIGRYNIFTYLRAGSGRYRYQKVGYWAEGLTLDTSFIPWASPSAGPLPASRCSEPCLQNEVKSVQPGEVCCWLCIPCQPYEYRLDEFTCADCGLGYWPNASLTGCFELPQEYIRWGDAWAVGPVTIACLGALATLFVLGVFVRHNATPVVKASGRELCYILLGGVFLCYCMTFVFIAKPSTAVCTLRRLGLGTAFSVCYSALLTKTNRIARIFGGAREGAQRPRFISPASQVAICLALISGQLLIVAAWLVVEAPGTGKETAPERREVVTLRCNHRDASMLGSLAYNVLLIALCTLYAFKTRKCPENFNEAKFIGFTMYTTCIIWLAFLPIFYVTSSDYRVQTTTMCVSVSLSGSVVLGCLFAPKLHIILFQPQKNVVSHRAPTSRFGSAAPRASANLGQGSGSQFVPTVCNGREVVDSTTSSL
How it was run: as §1

[5] = target: F585I/rmGlu5 (Rattus norvegicus, UniProt P31424, F585I); format: cell-based; conditions: VU0357121 at 1 μM; transiently transfected HEK293
Chain of F585I/rmGlu5 (P31424 21-1203 F585I): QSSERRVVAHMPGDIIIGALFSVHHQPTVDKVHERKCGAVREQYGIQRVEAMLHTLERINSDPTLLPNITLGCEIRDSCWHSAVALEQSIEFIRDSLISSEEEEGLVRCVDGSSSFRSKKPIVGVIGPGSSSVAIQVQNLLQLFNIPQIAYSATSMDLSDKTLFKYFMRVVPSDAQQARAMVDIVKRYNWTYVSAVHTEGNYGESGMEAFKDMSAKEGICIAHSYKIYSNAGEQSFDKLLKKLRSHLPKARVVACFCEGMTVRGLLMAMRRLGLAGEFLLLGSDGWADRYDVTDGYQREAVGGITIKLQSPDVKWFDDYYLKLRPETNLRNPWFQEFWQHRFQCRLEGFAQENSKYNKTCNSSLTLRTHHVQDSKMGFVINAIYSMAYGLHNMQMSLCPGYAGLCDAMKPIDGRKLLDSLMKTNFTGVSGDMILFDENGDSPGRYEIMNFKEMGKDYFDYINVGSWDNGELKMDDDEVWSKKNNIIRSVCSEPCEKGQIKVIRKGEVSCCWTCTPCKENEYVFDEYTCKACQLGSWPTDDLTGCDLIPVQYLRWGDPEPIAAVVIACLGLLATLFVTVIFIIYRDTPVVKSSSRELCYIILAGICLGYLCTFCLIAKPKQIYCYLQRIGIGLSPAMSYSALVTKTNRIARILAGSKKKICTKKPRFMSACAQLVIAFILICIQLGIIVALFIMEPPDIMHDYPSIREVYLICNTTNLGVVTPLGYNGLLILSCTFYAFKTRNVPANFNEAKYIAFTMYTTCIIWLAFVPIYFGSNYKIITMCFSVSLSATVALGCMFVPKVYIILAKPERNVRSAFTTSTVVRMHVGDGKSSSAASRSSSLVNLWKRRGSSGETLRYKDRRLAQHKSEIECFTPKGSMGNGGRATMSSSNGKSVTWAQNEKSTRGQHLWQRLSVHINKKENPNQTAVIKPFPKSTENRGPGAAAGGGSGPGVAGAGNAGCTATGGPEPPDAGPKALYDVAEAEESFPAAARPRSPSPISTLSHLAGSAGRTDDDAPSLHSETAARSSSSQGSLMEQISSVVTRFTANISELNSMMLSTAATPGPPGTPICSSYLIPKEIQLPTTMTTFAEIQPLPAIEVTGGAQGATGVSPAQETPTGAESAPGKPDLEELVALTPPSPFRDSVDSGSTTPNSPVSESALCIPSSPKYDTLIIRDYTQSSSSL
How it was run: (§2)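 HEK293 cells were transiently transfected with mutant rat mGlu5 cDNA using FuGENE 6, plated the next day and assayed the following day. Cells were Fluo4-AM loaded in HBSS/HEPES/probenecid at pH 7.4. Vehicle or a fixed 1 μM PAM was added, then increasing glutamate. Calcium fluorescence was read for 160 s. Glutamate concentration–response curves were fitted by nonlinear regression to compare EC50 values.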

[6] = target: T1, rat mGlu5 (Rattus norvegicus, UniProt P31424); assay: Single-point PAM screen, potentiation of EC20 glutamate calcium response; format: cell-based; conditions: 1 μM test compound
T1 sequence (P31424 21-1203): as the sequence (P31424 21-1203 F585I) above, with I565F counted along it
How it was run: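 HEK293 cells stably expressing rat mGlu5 were plated at 30,000/well in glutamate/glutamine-free medium about 24 h ahead. Cells were loaded with 2 μM Fluo4-AM for 45 min at 37 °C in HBSS/HEPES/probenecid (pH 7.4). Vehicle or 1 μM test compound was added at 19 s, then glutamate at EC20 at 109 s. Fluorescence recorded for 160 s.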

[7] = target: human mGlu6 (Homo sapiens, UniProt O15303); assay: Selectivity fold-shift, GIRK thallium flux in HEK/GIRK cells; format: cell-based; conditions: 30 μM test compound
Chain of human mGlu6 (O15303 25-877): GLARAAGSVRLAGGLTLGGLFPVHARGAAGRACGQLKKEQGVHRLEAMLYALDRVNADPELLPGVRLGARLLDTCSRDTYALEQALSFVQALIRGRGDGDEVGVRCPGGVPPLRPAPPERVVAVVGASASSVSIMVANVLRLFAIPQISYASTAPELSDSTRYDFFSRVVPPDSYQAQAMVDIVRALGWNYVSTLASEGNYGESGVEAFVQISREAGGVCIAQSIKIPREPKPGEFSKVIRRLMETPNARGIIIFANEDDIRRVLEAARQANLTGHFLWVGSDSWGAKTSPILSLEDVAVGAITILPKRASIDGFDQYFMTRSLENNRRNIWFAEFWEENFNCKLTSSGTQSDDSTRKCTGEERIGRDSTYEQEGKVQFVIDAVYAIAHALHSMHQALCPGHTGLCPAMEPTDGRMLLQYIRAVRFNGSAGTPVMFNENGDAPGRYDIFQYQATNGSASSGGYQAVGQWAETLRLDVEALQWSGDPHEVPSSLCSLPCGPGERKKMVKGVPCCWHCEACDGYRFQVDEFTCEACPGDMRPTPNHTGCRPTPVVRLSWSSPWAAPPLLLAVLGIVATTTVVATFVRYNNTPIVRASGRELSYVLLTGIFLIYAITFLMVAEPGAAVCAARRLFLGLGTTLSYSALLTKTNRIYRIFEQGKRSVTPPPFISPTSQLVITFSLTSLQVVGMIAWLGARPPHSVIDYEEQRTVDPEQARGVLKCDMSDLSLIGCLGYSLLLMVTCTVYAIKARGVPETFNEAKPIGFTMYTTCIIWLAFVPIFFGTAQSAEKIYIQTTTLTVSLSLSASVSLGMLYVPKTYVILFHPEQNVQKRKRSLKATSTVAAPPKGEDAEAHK
How it was run: as §1

[8] = target: T1, rat mGlu5; assay: Antagonist; format: cell-based; conditions: 10 μM test compound
How it was run: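 HEK293 cells stably expressing rat mGlu5 were plated in glutamate/glutamine-free medium 24 h ahead. Cells were loaded with 2 μM Fluo4-AM in HBSS with 2.5 mM probenecid and 20 mM HEPES, pH 7.4, for 45 min at 37 °C. Vehicle or 10 μM test compound went in at 19 s, then ~EC80 glutamate at 109 s. Fluorescence was read for 160 s and normalized to the 100 μM glutamate maximum. Three experiments were run in triplicate, mean ± SEM.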

[9] = target: T1, rat mGlu5; format: cell-based
How it was run: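 Rat mGlu5 HEK293 stable cells, plated at 30,000/well in glutamate/glutamine-free medium (dialysed FBS) ≥24 h. Loaded 45 min at 37 °C with 2 μM Fluo4-AM in HBSS, 20 mM HEPES, 2.5 mM probenecid, pH 7.4. Increasing test compound added at 19 s, EC20 glutamate at 109 s. Fluorescence read for 160 s. EC50 from curve fits.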

[10] = target: rat mGlu8 (Rattus norvegicus, UniProt P70579); assay: Selectivity fold-shift, GIRK thallium flux in HEK/GIRK cells; format: cell-based; conditions: 30 μM test compound
How it was run: as §1

[11] = target: A809V/rmGlu5 (Rattus norvegicus, UniProt P31424, A809V); format: cell-based; conditions: VU0357121 at 1 μM; transiently transfected HEK293
Chain of A809V/rmGlu5 (P31424 21-1203 A809V): as the sequence (P31424 21-1203 F585I) above, with I565F, A789V counted along it
How it was run: as §2

[12] = target: rat mGlu1 (Rattus norvegicus, UniProt P23385); assay: Selectivity fold-shift, calcium assay in HEK293 cells expressing mGlu1; format: cell-based; conditions: 30 μM test compound
Chain of rat mGlu1 (P23385 19-1199): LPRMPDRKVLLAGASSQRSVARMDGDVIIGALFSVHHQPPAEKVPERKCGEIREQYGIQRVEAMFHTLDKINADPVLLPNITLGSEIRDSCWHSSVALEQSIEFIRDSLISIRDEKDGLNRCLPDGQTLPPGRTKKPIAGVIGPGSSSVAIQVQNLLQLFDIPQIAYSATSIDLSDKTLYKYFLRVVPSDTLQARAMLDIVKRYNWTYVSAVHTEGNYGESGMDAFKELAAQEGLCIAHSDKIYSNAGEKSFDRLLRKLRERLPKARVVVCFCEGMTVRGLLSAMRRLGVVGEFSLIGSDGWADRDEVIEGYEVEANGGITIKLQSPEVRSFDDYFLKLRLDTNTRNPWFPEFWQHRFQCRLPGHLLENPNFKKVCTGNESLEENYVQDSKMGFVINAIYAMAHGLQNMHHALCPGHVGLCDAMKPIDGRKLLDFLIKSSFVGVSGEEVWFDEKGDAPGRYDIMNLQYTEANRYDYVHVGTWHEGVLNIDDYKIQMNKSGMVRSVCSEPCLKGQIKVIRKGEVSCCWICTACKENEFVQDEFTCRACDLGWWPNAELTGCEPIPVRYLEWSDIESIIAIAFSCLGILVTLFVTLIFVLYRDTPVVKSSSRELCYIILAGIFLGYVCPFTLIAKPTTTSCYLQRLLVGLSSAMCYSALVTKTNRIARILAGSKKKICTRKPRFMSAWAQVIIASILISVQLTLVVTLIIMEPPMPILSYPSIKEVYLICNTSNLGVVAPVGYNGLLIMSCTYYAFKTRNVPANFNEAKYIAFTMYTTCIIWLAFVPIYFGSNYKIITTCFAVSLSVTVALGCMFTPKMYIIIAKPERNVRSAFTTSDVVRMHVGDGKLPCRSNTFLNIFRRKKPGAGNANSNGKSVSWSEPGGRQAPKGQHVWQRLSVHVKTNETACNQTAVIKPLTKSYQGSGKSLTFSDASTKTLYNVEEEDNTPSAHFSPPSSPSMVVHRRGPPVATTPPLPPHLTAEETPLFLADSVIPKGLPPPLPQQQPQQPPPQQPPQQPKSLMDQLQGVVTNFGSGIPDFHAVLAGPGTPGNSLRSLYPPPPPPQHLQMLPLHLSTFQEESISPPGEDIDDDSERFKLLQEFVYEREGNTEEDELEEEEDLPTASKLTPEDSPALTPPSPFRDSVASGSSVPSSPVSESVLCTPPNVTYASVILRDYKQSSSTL
How it was run: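 HEK293 cells stably expressing rat mGlu1, handled as for mGlu5 cells: plated in glutamate/glutamine-free medium, loaded with 2 μM Fluo4-AM (45 min, 37 °C, pH 7.4, with probenecid). Vehicle or 30 μM test compound added, then increasing glutamate concentrations. Fluo-4 fluorescence read on FlexStation over 160 s. Concentration-response curves fit by nonlinear regression.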

[13] = system: rmGlu5; conditions: CHO or HEK293 cells expressing rmGlu5; cited from earlier work
[14] = target: T1, rat mGlu5; format: cell-based; conditions: VU0365396 30 μM, EC20 glutamate
[15] = Solubility in assay; format: physicochemical; conditions: above 30 μM in assay
[16] = target: T1, rat mGlu5; format: cell-based; conditions: 10 μM test compound with VU0357121 50 nM, EC20 glutamate
How it was run: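 Same Fluo4 calcium-flux protocol in rat mGlu5 HEK293 cells. Test compound (10 μM) or vehicle co-applied with reference mGlu5 PAM (50 nM) from one 4× solution, followed by EC20 glutamate. Fluorescence recorded 160 s. Groups compared with EC20 + PAM + vehicle control by one-way ANOVA with Dunnett's test.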

Chain of rat mGlu3 (P31422 23-879): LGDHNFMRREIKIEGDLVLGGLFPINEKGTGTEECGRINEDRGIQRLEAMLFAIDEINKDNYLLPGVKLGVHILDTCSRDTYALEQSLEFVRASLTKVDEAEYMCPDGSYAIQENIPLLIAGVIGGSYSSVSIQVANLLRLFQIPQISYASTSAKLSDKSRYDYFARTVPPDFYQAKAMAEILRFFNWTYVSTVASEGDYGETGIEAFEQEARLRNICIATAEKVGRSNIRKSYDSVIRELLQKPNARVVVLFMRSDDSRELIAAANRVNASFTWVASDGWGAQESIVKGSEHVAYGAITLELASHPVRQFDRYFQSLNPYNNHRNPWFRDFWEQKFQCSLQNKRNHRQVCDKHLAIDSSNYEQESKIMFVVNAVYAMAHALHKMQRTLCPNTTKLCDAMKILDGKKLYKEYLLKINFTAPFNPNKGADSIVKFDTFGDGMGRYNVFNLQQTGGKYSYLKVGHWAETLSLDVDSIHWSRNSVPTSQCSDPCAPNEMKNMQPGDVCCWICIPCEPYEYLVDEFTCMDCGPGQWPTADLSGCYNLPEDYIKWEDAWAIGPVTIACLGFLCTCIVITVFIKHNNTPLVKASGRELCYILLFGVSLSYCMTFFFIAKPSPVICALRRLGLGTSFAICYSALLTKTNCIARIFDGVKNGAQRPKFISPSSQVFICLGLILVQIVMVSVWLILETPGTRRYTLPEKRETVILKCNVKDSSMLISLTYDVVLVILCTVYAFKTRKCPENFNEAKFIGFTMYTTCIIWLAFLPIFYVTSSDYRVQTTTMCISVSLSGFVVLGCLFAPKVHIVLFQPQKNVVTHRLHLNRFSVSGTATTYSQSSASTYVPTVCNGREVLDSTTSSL

With `CCCCOc1ccc(C(=O)Nc2ccc(F)cc2F)cc1` [VU0357121, 4-butoxy-N-(2,4-difluorophenyl)benzamide] the “modulation of agonist response (PAM activity) at mGlu3” value [1] was “does not have PAM activity”, the “modulation of agonist response (PAM activity) at mGlu7” value [2] was “does not have PAM activity” and the “modulation of agonist response (PAM activity) at mGlu4” value [3] was “does not have PAM activity”. For the same compound, the “modulation of agonist response (PAM activity) at mGlu2” value [4] was “does not have PAM activity”, the “PAM response at the F585I/rmGlu5 mutant” value [5] was “had no effect on its function” and the “potentiation of response to suboptimal (EC20) glutamate” value (from here on “potentiation of response to suboptimal”) [6] was “potentiated the response to glutamate at submicromolar concentrations”. The “modulation of agonist response (PAM activity) at mGlu6” value [7] was “does not have PAM activity”, the “inhibition of the effect of EC80 glutamate on mGlu5” value [8] was “did not inhibit the effect of glutamate on mGlu5” and the “increase in potency over the HTS hit” value ([9]; versus VU0040237) was 10 fold. For the same compound, the “modulation of agonist response (PAM activity) at mGlu8” value [10] was “does not have PAM activity”, the “PAM response at the A809V/rmGlu5 mutant” value [11] was “inhibited the ability of VU0357121 to shift the glutamate concentration−response curve; also recorded: led to an inhibition of VU0357121 activity” and the “effect on glutamate concentration-response curve at mGlu1” value [12] was “weak inhibition of glutamate responses at mGlu1”.
For `Cc1cccc(C#Cc2ccccc2)n1` [MPEP, 2-methyl-6(phenylethynyl)pyridine, reference compound], the “inhibition of the effect of EC80 glutamate on mGlu5” value [8] was “blockade”.
With `CCCCOc1ccc(C(=O)Nc2ccccc2F)cc1` [VU0040237, 4-butoxy-N-(2-fluorophenyl)benzamide] the “potentiation of response to suboptimal” value [6] was “potentiated the response to glutamate at submicromolar concentrations” and the pEC50 [9] was 6.46.
For `CNc1ncc(C#Cc2ccccc2)cn1` [MPPA, N-methyl-5-(phenylethynyl)pyrimidin-2-amine], the “intrinsic agonist activity at rmGlu5” value [13] is given as “have no effect on mGlu5 alone”.
In the case of `O=C(c1ccc(F)cc1)N1CCC[C@H](c2nc(-c3cccs3)no2)C1` [(S)-FTOPM, (S)-(4-fluorophenyl)(3-(3-(thiophen-2-yl)-1,2,4-oxadiazol-5-yl)piperidin-1-yl)methanone], the “intrinsic agonist activity at rmGlu5” value [13] is listed as “display intrinsic agonist activity at moderate to high concentrations”.
For `O=C(Nc1cc(-c2ccccc2)nn1-c1ccccc1)c1ccc([N+](=O)[O-])cc1` [VU-29, 4-nitro-N-(1,3-diphenyl-1H-pyrazol-5-yl)benzamide, reference compound], the “PAM response at the F585I/rmGlu5 mutant” value [5] was “but not VU29 is lost” and the “PAM response at the A809V/rmGlu5 mutant” value [11] was “is lost”.
For `N#Cc1cccc(C(=O)Nc2cc(-c3ccccc3)nn2-c2ccccc2)c1` [CDPPB, 3-cyano-N-(1,3-diphenyl-1H-pyrazol-5-yl)benzamide], the “intrinsic agonist activity at rmGlu5” value [13] is given as “display intrinsic agonist activity at moderate to high concentrations”.
For `CCCOc1ccc(C(=O)Nc2ccc(Cl)cn2)cc1` [VU0001850, N-(5-chloropyridin-2-yl)-4-propoxybenzamide], the “potentiation of response to suboptimal” value [6] was “potentiated the response to glutamate at submicromolar concentrations” and the pEC50 [9] was 5.89.
For `O=C(c1ccc(F)cc1)N1CCC[C@H](c2nc(-c3ccccn3)no2)C1` [(S)-FPOPM, (S)-(4-fluorophenyl)(3-(3-(pyridin-2-yl)-1,2,4-oxadiazol-5-yl)piperidin-1-yl)methanone], the “intrinsic agonist activity at rmGlu5” value [13] is listed as “have no effect on mGlu5 alone”.
In the case of `CCCCOc1ccc(C(=O)Nc2c(F)cccc2F)cc1` [VU0365396, 4-butoxy-N-(2,6-difluorophenyl)benzamide], the “effect of VU0365396 on CPPHA-induced potentiation” value [14] was “had no effect on CPPHA-induced potentiation of mGlu5 responses; also recorded: has no effect on CPPHA activity”, the “effect of VU0365396 on the VU0357121 CRC” value [14] was “induced a parallel rightward shift in the VU0357121 CRC; also recorded: induces a parallel rightward shift in the VU0357121 concentration−response curve” and the solubility [15] was “limitations with solubility precluded studies with higher concentrations”. The “inhibition of VU0357121 PAM activity” value [16] was “caused the most robust inhibition; also recorded: induces the most robust inhibition of VU0357121 effects”.
In the case of `CCCCOc1ccc(C(=O)Nc2ccc(Cl)cn2)cc1` [VU0125936, 4-butoxy-N-(5-chloropyridin-2-yl)benzamide], the “potentiation of response to suboptimal” value [6] was “potentiated the response to glutamate at submicromolar concentrations” and the pEC50 [9] was 6.18.
In the case of `O=C(Nc1ccc(Cl)cc1CN1C(=O)c2ccccc2C1=O)c1ccccc1O` [CPPHA, N-{4-chloro-2-[(1,3-dioxo-1,3-dihydro-2H-isoindol-2-yl)methyl]phenyl}-2-hydroxybenzamide], the “PAM response at the F585I/rmGlu5 mutant” value [5] is listed as “is lost”, the “intrinsic agonist activity at rmGlu5” value [13] is listed as “have no effect on mGlu5 alone” and the “PAM response at the A809V/rmGlu5 mutant” value [11] is listed as “but not CPPHA is lost”.
